Our source for the IC50 values is PMC9049778 (RSC Advances, 2020).

Assay [1] addresses PIM-1 (Homo sapiens, UniProt P11309). The experiment in a line: PIM-1 kinase assay. In kind it is biochemical.
The target in assay [2] is PIM-2 (Homo sapiens, UniProt Q9P1W9). Kind of assay: PIM-2 kinase assay. In kind it is biochemical. In outline: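 Luminescent ADP-Glo readout of ADP formed. Enzyme, substrate, ATP and inhibitor were diluted in kinase buffer, with 5% DMSO as vehicle. The kinase reaction ran 60 min at room temperature. ADP-Glo Reagent was then added for 40 min, followed by Kinase Detection Reagent for 30 min, both at room temperature, before luminescence was recorded.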
Chain of PIM-2 (Q9P1W9 whole entry): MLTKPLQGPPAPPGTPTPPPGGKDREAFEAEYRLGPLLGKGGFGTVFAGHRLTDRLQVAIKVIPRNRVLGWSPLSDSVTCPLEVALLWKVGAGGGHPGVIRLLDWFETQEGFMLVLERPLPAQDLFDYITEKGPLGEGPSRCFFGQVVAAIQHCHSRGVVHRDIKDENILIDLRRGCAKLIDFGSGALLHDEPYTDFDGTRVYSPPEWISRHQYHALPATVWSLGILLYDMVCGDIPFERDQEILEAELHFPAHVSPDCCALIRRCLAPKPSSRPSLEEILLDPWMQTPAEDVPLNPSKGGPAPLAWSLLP

Assay [3] deals with lung adenocarcinoma H1650. The experiment in a line: MTT assay, H1650. In kind it is cell-based. Particulars: Homo sapiens, NCI-H1650, 24 h, read-out: IC50 ± S.D. H1650. In outline:
(§1)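 Cell lines from ATCC were seeded at 10^4 cells per well in 100 μL medium. They were exposed to the test compound for 24 h at 37 °C under 5% CO2. Then 10 μL MTT (5.0 mg mL−1) was added for 4 h at 37 °C. Cells were lysed in isopropanol/conc. HCl/Triton X100 for 10 min at room temperature with shaking. Formazan was read at 570 nm, in triplicate.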

For assay [4], the target named is PIM-3 (Homo sapiens, UniProt Q86V86). Kind of assay: PIM-3 kinase assay. Format: biochemical. In outline:
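Radiometric filter assay. Active PIM-3 was mixed with substrate (1 mg mL−1 stock) and started with [33P]-ATP cocktail (250 μM ATP stock), then held 15 min at 30 °C. Aliquots were spotted onto P81 phosphocellulose, washed three times for about 10 min each in 1% phosphoric acid, and scintillation-counted. A no-substrate blank was subtracted. Kinase specific activity came from corrected cpm, ATP specific activity, time and enzyme amount.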

Assay [5] relates to human promyelocytic leukemia HL-60. Kind of assay: MTT assay, HL-60. In kind it is cell-based. Particulars: read-out: IC50 ± S.D. HL-60, 24 h, mean of 3 independent experiments. An outline of the steps:
as §1

In assay [6] the test system is human colon adenocarcinoma HT-29. Kind of assay: MTT assay, HT-29. The following applies: read-out: IC50 ± S.D. HT-29, 24 h, mean of 3 independent experiments. In kind it is cell-based. An outline of the steps: as §1
In assay [7] the target is PIM-1 kinase. Particulars: read-out: IC50 against PIM-1 kinase enzyme; cited from earlier work.

Some results are limits rather than exact numbers.

Chain of PIM-1 (P11309 whole entry): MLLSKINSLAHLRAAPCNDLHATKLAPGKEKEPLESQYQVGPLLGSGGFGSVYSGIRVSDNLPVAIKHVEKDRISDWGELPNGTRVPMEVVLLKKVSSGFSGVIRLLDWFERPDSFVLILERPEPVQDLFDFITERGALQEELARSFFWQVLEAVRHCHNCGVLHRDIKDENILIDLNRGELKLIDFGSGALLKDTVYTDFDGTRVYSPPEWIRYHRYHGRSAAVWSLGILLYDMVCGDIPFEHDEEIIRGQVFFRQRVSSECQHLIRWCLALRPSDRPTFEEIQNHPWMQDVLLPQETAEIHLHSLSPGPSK

Consider `COc1ccc(/C=C/C(/C=C2/C(=O)Nc3cc(Br)ccc32)=N\O)cc1` [Compound 6, (E)-6-bromo-3-((2E,3E)-2-(hydroxyimino)-4-(4-methoxyphenyl)but-3-enylidene)indolin-2-one], for which the IC50 in assay [1] is 470 ± 13 nM; in assay [2], 220 ± 10 nM; in assay [3], above 100 µM; in assay [4], 360 ± 12 nM.

Consider `COc1ccc(/C=C/C(=O)/C=C2/C(=O)Nc3cc(Br)ccc32)cc1` [Compound 5, (E)-6-bromo-3-((E)-4-(4-methoxyphenyl)-2-oxobut-3-enylidene)indolin-2 one], for which the IC50 was 1400 nM in assay [5], above 100 µM in assay [3] and 1700 nM in assay [6].

Take `COc1ccc(/C=C/C(=O)CC2(O)C(=O)Nc3cc(Br)ccc32)cc1` (centres unmarked) [Compound 4, (E)-6-bromo-3-hydroxy-3-(4-(4-methoxyphenyl)-2-oxobut-3-enyl) indolin-2-one]: the IC50 in assay [3] was above 100 µM.

`Nc1nccc(-c2c[nH]c3ccc(Br)cc23)n1` [Meridianin C, 4-(5-bromo-1H-indol-3-yl)pyrimidin-2-amine]: in assay [7], the IC50 was 1440 nM.

Consider `O=c1c(O)c(-c2ccc(O)c(O)c2)oc2cc(O)cc(O)c12` [Querecitin, quercetin, reference compound], for which the 50% inhibitory concentration (IC50) turned out to be 640 ± 10 nM in assay [2] and 830 ± 13 nM in assay [4].
